The record followed here is ChEMBL document CHEMBL3414536 (Eur J Med Chem, 2015).

Series [1] can be described thus: Aqueous solubility of the compound. The series is classed as physicochemical. To be noted: buffer. An outline of the steps:
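Solubility measured at pH 7.4, room temperature, by a previously described protocol; reported in µg/ml.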

Series [2] has as its system SK-MEL-28. Description: Cytotoxicity against human SK-MEL-28 cells by MTT assay. The series is classed as functional, cell-based. In outline: (§1)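 Human cancer cell lines were cultured for three days with or without compound at 10 nM to 100 µM and read by MTT colorimetric assay. IC50 is the concentration reducing global growth by 50% relative to untreated controls.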

The nature of series [3]: Cytotoxicity against human Hs683 cells by MTT assay. The series is classed as functional, cell-based. The note with it: Hs 683. In outline:
as §1
On the technique in general: Tetrazolium dyes change colour on reduction, which living cells bring about.

Series [4] can be described thus: Cytotoxicity against human U373 cells by MTT assay. The series is classed as functional, cell-based, U-373MG ATCC. The note with it: U373 MG. In outline: as §1
The next series deals with A549. Description: Cytotoxicity against human A549 cells by MTT assay. The series is classed as functional, cell-based. An outline of the steps:
as §1

The test system of the next series is Hs 683. Description: Cytostatic activity against human Hs683 cells after 72 hrs by videomicroscopy. The series is classed as functional, cell-based. The note with it: Hs 683, 72 h.
In another series the test system is T98G. Description: Cytotoxicity against human T98G cells by MTT assay. The series is classed as functional, cell-based. An outline of the steps: as §1
The test system of series [5] is SK-MEL-28. As to the kind of experiment: Cytostatic activity against human SK-MEL-28 cells after 72 hrs by videomicroscopy. The series is classed as functional, cell-based. The note with it: SK-MEL-28, 72 h.
Series [6] can be described thus: Cytostatic activity against human U373 cells after 72 hrs by videomicroscopy. The series is classed as functional, cell-based, U-373MG ATCC. The note with it: U373 MG.

As usually defined, the solubility is the dissolved amount per volume that the medium holds. For orientation: IC50 means the concentration at which inhibition is half-maximal. Lower therefore signals higher potency. Turning to `Cc1c2c(cc[n+]1CCO)c1ccc(OCCO)cc1n2CCO.[Br-]`, in [1] (read-out: solubility), the solubility is > 206 µg/mL. Also, the IC50 in the series with SK-MEL-28 [2] was 51000 nM; in series [3], > 100000 nM; in series [4], > 100000 nM; with A549, 51000 nM.
For the compound `Cc1c2c(cc[n+]1CCC(C)C)c1ccc(OCCC(C)C)cc1n2CCc1nnn[nH]1`, the IC50 (with SK-MEL-28 [2]; in series [3]; in the series on A549) was > 100000 nM each time.
`Cc1nccc2c3ccc(OCc4cccc(F)c4)cc3n(Cc3cccc(F)c3)c12` had an IC50 with Hs 683 of 17000 nM. In other words, the double-digit micromolar range.
As to `Cc1c2c(cc[n+]1Cc1ccc(F)cc1)c1ccc(OCc3cccc(F)c3)cc1n2Cc1cccc(F)c1.[Br-]`, the solubility in series [1] is 2.4 µg/mL.
As for `Cc1c2c(cc[n+]1Cc1ccccc1)c1ccc(OCC3CCCCC3)cc1n2CC1CCCCC1.[Br-]`, the solubility in series [1] (read-out: solubility) is < 1.7 µg/mL. The IC50 in the series on Hs 683 was determined as 400 nM.
With `Cc1c2c(cc[n+]1Cc1ccccc1F)c1ccc(OCC3CCCCC3)cc1n2CC1CCCCC1`, in the series on Hs 683, the IC50 came to 300 nM. In other words, the sub-micromolar range.
For the compound `Cc1c2c(cc[n+]1Cc1ccccc1)c1ccc(OCCC(C)C)cc1n2CCC(C)C`, the IC50 with Hs 683 worked out at 3100 nM.
Take `CCCn1c2cc(OCCC(C)C)ccc2c2cc[n+](CCC)c(C)c21.[Br-]`: the solubility in [1] (read-out: solubility) came out at 185 µg/mL. For the same compound, the concentration for half-maximal inhibition (IC50) in the series with SK-MEL-28 [2] came out at 900 nM; in series [3], 40 nM; in series [4], 600 nM; in the series with A549 it was 300 nM; with T98G, 1200 nM.
Take `CCCn1c2cc(OCc3ccccc3)ccc2c2cc[n+](CCC(C)C)c(C)c21.[Br-]`: in series [1] (read-out: solubility), the solubility stood at 164 µg/mL. Also, the 50% inhibitory concentration (IC50) is 1000 nM in the series with SK-MEL-28 [5]; 1000 nM with SK-MEL-28 [2]; 1000 nM in the series on Hs 683; 300 nM in series [3]; 2000 nM in series [4]; 300 nM in the series with A549. Further, the values for the IC50 (with T98G; in series [6]) were 1500 nM and 1000 nM, respectively.
Take `Cc1c2c(cc[n+]1CC(=O)c1ccccc1)c1ccc(OCc3ccccc3)cc1n2Cc1ccccc1`: inhibition in the series with Hs 683 was half-maximal at 26000 nM (IC50).
In the case of `CCCOc1ccc2c3cc[n+](CCC(C)C)c(C)c3n(CCC)c2c1.[Br-]`, the solubility in series [1] (read-out: solubility) was 196 µg/mL. The IC50 in the series on SK-MEL-28 [2] was 3000 nM; in series [3], 1000 nM; in series [4], 22000 nM; in the series with A549, 2000 nM; with T98G, 4000 nM.
For the compound `Cc1c2c(cc[n+]1Cc1ccccc1F)c1ccc(OCc3ccccc3)cc1n2Cc1ccccc1`, the IC50 in the series on Hs 683 is 400 nM.
In turn, `CCCn1c2cc(OCc3ccccc3)ccc2c2cc[n+](Cc3ccccc3F)c(C)c21` returned a half-maximal inhibitory concentration (IC50) in the series with Hs 683 of 500 nM.
In the series with Hs 683, `Cc1c2c(cc[n+]1CCC(C)C)c1ccc(OCCC(C)C)cc1n2CCC(C)C` showed an IC50 of 300 nM.
Consider `Cc1c2c(cc[n+]1CCC(C)C)c1ccc(OCCO)cc1n2CCO.[Br-]`, for which, in series [1] (read-out: solubility), the solubility was > 219 µg/mL. Further, the IC50 (in the series on SK-MEL-28 [2]; in series [3]; in [4]; in the series with A549) was > 100000 nM throughout.
With `Cc1c2c(cc[n+]1Cc1ccccc1)c1ccc(OCc3ccccc3)cc1n2Cc1ccccc1.[Br-]`, the solubility in series [1] (read-out: solubility) worked out at 72.5 µg/mL.
Turning to `CCCn1c2cc(OCc3ccccc3)ccc2c2cc[n+](CC)c(C)c21.[Br-]`, the solubility in [1] (read-out: solubility) amounted to 207 µg/mL. Moreover, the IC50 in the series with SK-MEL-28 [2] was 4000 nM; in series [3], 3000 nM; in [4], 22000 nM; in the series on A549, 2000 nM; with T98G it was 11000 nM.
For the compound `CCCOc1ccc2c3cc[n+](CC)c(C)c3n(CCC)c2c1.[Br-]`, in series [1] (read-out: solubility), the solubility amounted to 174 µg/mL. For the same compound, the IC50 in the series with SK-MEL-28 [2] turned out to be 8000 nM; in series [3], 2000 nM; in series [4], 35000 nM; in the series with A549, 700 nM; with T98G it was 22000 nM.
As for `CCCn1c2cc(OCCC(C)C)ccc2c2cc[n+](CC)c(C)c21.[Br-]`, the solubility in series [1] (read-out: solubility) was found to be 186 µg/mL. Moreover, the IC50 in the series with SK-MEL-28 [5] was 1000 nM; in the series on SK-MEL-28 [2], 1000 nM; in the series on Hs 683, 1000 nM; in series [3], 90 nM; in [4] it was 600 nM; in the series on A549, 200 nM. In addition, the results for the IC50 (with T98G; in [6]) were 900 nM and 1000 nM, respectively.
For the compound `CCCn1c2cc(OCc3ccccc3)ccc2c2cc[n+](CC(C)C)c(C)c21.[Br-]`, the solubility in [1] (read-out: solubility) was 207 µg/mL. Besides, the IC50 in the series on SK-MEL-28 [2] is 600 nM; in series [3], 400 nM; in series [4] it was 1000 nM; with A549 it was 800 nM; in the series with T98G, 3800 nM.
In turn, `Cc1c2c(cc[n+]1CCC(C)C)c1ccc(OCc3ccccc3)cc1n2Cc1ccccc1` registered an IC50 in the series on Hs 683 of 400 nM.
